Source: ChEMBL document CHEMBL3102763, “Synthesis, radiosynthesis and first in vitro evaluation of novel PET-tracers for the dopamine transporter: [(11)C]IPCIT and [(18)F]FE@IPCIT” (Bioorg Med Chem, 2013)
pKi: −log10 of the molar value.

Assays:
[1] = target: T1, Sodium-dependent noradrenaline transporter (Homo sapiens, UniProt P23975); test: Binding affinity to NET (unknown origin)
Procedure, shortened: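 Human NET membranes (3 µg protein/unit) in 100 mM NaCl, 50 mM Tris-HCl pH 7.4, with [3H]nisoxetine as radioligand. Run as the DAT competition assay: 2 h incubation, centrifugation at about 40,000g and β-scintillation counting. IC50 and Ki are derived from competition plots.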

[2] = target: T2, Sodium-dependent serotonin transporter (Homo sapiens, UniProt P31645); test: Binding affinity to SERT (unknown origin)
T2 sequence (P31645 whole entry): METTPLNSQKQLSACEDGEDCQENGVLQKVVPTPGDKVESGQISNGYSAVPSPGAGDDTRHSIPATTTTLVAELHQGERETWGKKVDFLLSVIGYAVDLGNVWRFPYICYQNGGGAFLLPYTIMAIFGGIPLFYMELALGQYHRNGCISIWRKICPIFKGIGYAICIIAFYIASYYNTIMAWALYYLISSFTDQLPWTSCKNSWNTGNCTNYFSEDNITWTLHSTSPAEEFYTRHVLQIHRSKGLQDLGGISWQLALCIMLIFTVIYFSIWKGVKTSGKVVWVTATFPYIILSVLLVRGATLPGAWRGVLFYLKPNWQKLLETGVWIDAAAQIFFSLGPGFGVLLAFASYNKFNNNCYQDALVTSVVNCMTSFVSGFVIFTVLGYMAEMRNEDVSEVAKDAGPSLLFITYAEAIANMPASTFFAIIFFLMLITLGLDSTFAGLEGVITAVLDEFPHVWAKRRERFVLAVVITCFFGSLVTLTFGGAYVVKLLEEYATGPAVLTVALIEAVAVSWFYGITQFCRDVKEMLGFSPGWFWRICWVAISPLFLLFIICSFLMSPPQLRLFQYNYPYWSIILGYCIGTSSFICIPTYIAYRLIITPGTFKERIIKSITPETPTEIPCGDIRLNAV
Procedure, shortened: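 Human SERT membranes (9 µg protein/unit) in 100 mM NaCl, 50 mM Tris-HCl pH 7.4, with [3H]imipramine as radioligand. Run as the DAT competition assay: 2 h incubation, centrifugation at about 40,000g and β-scintillation counting. IC50 and Ki are derived from competition plots.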

[3] = target: T2, Sodium-dependent serotonin transporter; test: Displacement of [3H][…] from human SERT after 2 hrs by liquid scintillation counting analysis
[4] = species: Homo sapiens; test: Selectivity ratio of Ki for human NET to Ki for human DAT
Procedure, shortened: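 Ratio of Ki values from competition binding on human NET membranes ([3H]nisoxetine) and human DAT membranes ([3H]WIN 35,428). Both were measured in 100 mM NaCl, 50 mM Tris-HCl pH 7.4 with 2 h incubation and scintillation counting.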

[5] = target: T3, Sodium-dependent dopamine transporter (Homo sapiens, UniProt Q01959); test: Displacement of [3H]WIN35428 from human DAT after 2 hrs by liquid scintillation counting analysis
T3 sequence (Q01959 whole entry): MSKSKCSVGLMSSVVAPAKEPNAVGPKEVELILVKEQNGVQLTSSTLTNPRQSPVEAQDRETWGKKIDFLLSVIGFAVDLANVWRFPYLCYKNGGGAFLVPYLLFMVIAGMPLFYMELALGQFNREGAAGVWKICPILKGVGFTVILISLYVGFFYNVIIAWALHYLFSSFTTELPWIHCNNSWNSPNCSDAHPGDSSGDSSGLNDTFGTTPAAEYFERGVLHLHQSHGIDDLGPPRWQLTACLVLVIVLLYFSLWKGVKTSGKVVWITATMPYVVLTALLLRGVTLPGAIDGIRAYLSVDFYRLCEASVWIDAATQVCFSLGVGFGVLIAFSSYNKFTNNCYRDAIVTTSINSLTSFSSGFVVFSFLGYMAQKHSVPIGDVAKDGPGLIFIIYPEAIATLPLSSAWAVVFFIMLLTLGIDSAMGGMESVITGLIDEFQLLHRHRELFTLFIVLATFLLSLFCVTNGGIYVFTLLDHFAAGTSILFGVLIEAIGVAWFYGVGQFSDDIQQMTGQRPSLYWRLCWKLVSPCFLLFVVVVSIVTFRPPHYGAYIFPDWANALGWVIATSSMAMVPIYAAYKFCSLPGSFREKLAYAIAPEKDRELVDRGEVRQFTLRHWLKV
Procedure, shortened: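 Competition binding on human DAT membranes (12.7 µg protein/unit) in 100 mM NaCl, 50 mM Tris-HCl pH 7.4, with [3H]WIN 35,428 added as a 3 nM solution. Nonspecific binding defined with 10 µM GBR 12909. After 2 h incubation, bound label is pelleted at about 40,000g, washed twice with ice-cold buffer and counted by β-scintillation. IC50 and Ki come from competition plots, three assays each in triplicate.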

[6] = Metabolic stability in human plasma assessed as compound remaining after 1 hr by radio-HPLC analysis; format: ADME, cell-free; conditions: read-out: Stability
Procedure, shortened: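 Radiotracer (10 µL) incubated in 500 µL pooled Li-heparin human plasma at 37 °C for up to 60 min, with ethanol kept at or below 2% final. Aliquots are quenched with one volume of ice-cold MeOH/ACN (10/1) and centrifuged (23,000g, 4 min, 5 °C). Supernatants are analysed by radio-HPLC for percent […].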

[7] = target: T1, Sodium-dependent noradrenaline transporter; test: Displacement of [3H][…] from human NET after 2 hrs by liquid scintillation counting analysis
[8] = Drug metabolism in human liver microsomes after 1 hr by radio-HPLC analysis relative to control; format: ADME; conditions: read-out: Drug metabolism
Procedure, shortened: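 Pooled human liver microsomes are preincubated 5 min at 37 °C in pH 7.4 phosphate buffer with an NADPH-generating system. Formulated radiotracer (6 µL) is then added in 300 µL final volume, with ethanol at or below 2%. Incubations are quenched with one volume MeOH/ACN (10/1), vortexed and centrifuged. Supernatants are analysed by radio-HPLC for percent intact tracer.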

[9] = tested on: CES1b/CES1c/CES2; test: Metabolic stability assessed as human CES1b/CES1c/CES2-mediated hydrolysis measuring compound remaining after 60 mins by radio-HPLC analysis; format: ADME; conditions: human carboxylesterases CES1b, CES1c and CES2, read-out: Stability
Procedure, shortened: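 A 1/1/1 mixture (20 µL) of human CES1b, CES1c and CES2 (each 5 mg/mL) is diluted with 270 µL phosphate buffer pH 7.4. Radiotracer (6 µL) is incubated in it, quenched with MeOH/ACN (10/1) and centrifuged. Supernatants are analysed by radio-HPLC for percent intact tracer.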

[10] = Lipophilicity, log D of the compound; format: physicochemical; conditions: octanol/water
Procedure, shortened: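 HPLC method on a short polymeric ODP-50 column, with toluene and triphenylene co-injected as standards of known logD and k'. A linear gradient runs from 10% MeOH/90% 25 mM phosphate buffer to 100% methanol over 9.4 min at 1.5 mL/min.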

[11] = target: T3, Sodium-dependent dopamine transporter; test: Binding affinity to DAT (unknown origin)
Procedure, shortened: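 Competition binding on human DAT-expressing membranes (12.7 µg protein/unit) in 50 mM Tris-HCl, 100 mM NaCl, pH 7.4. The radioligand was ³H-WIN 35,428, added from a 3 nM solution. Non-specific binding was defined with 10 µM GBR 12909. After 2 h incubation, membranes were pelleted at about 40,000g and washed with ice-cold buffer, then counted by β-scintillation. IC50/Ki came from competition plots: three assays, each in triplicate.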

[12] = species: Homo sapiens; test: Selectivity ratio of Ki for human SERT to Ki for human DAT
Procedure, shortened: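 Ratio of Ki values from competition binding on human SERT membranes ([3H]imipramine) and human DAT membranes ([3H]WIN 35,428). Both were measured in 100 mM NaCl, 50 mM Tris-HCl pH 7.4 with 2 h incubation and scintillation counting.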

T1 sequence (P23975 whole entry): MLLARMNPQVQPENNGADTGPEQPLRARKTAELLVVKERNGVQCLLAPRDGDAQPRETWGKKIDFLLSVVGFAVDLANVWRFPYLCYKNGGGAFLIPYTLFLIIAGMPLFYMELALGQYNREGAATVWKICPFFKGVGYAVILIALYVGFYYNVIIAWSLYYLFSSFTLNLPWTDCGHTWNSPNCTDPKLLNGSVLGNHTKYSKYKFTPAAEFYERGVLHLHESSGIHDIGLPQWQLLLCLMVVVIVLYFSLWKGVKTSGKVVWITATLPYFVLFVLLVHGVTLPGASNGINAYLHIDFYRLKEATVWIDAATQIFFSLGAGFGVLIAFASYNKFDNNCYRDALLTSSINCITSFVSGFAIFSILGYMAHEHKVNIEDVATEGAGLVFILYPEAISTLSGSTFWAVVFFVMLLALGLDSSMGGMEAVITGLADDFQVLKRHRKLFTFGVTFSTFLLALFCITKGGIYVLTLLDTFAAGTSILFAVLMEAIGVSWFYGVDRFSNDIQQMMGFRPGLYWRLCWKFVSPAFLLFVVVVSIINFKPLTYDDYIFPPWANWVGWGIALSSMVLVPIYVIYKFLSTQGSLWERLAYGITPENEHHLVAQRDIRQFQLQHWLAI

Structure (SMILES)	pKi [1]	pKi [2]	pKi [3]	Ratio Ki [4]	pKi [5]	remaining at 1 h [6] [%]	pKi [7]	metabolised at 1 h [8] [%]	remaining at 1 h [9] [%]	logD [10]	pKi [11]	Ratio Ki [12]
COC(=O)[C@H]1[C@@H](c2ccc(C)cc2)C[C@@H]2CC[C@H]1N2C/C=C/I	< 6.00	6.30	–	–	–	–	–	–	–	–	–	–
COC(=O)[C@H]1[C@@H](c2ccc(I)cc2)C[C@@H]2CC[C@H]1N2C/C=C/I	–	–	8.82	11	8.76	100	7.70	46.4	92	5.29	–	–
COC(=O)[C@H]1[C@@H](c2ccc(I)cc2)C[C@@H]2CC[C@H]1N2C	7.48	7.54	–	–	–	–	–	–	–	–	8.20	–
O=C(OCCF)[C@H]1[C@@H](c2ccc(I)cc2)C[C@@H]2CC[C@H]1N2C/C=C/I	–	–	8.62	115	8.88	–	6.82	–	–	5.39	–	1.8
O=C(O)[C@H]1[C@@H](c2ccc(I)cc2)C[C@@H]2CC[C@H]1N2C/C=C/I	–	–	7.15	–	7.43	–	6.11	–	–	0.8	–	–
O=C(OCC[18F])[C@H]1[C@@H](c2ccc(I)cc2)C[C@@H]2CC[C@H]1N2C/C=C/I	–	–	–	–	–	100	–	71.6	92	–	–	–
